FGF22 binding – binders of human FGF22 protein, primary screen, FGF22 synaptogenesis inhibitor project, biophysical, thermal shift, single point. Fibroblast growth factor 22 (Homo sapiens), Q9HCT0. recombinant FGF22 thermal shift, SYPRO orange fluorescence; percent of sucrose octasulfate shift, DMSO zero. activity (Tm shift, normalised), % at 9.99 µM. hit rate 1.5% among 340,000. AID 651658, 2012;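 active = mean Tm shift, scaled 0 neutral to 100 positive control, at about 1.3% or above, every replicate too, limit read from the data; inconclusive = no clear call, values can overlap the other calls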
Target sequence (Q9HCT0 whole entry, looked up): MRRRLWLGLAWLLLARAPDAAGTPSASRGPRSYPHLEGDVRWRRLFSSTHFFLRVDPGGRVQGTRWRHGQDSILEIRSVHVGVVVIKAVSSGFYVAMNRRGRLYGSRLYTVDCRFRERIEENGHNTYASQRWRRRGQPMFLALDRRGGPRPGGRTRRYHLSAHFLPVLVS
FN deposition inh – inhibitors of fibronectin matrix deposition, primary screen, AH1F cells, Alexa488-fibronectin fluorescence, plate reader; AH1F fibroblasts, overnight; inhibition, % at 12.6 µM; hit rate 0.086% among 350,000; AID 743247, 2014;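 active = mean inhibition across replicates of 30% or more, regardless of how many single replicates reach that level; inconclusive = mean under 30% yet at least half of replicates reach 30%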
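Schedule: 1 h cell adhesion before compound, then overnight fibronectin incubation; test system: AH1F fibroblast monolayer depositing Alexa488-labelled fibronectin into matrix; quantity: 10000 AH1F cells per well; probe or stimulus: fluorescent fibronectin at 24 nM final; signal: fluorescence, ex 485 nm, em 525 nm; evaluation: percent inhibition as loss of matrix-bound fibronectin fluorescence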
SIRT5 block – SIRT5 desuccinylase inhibitors, primary screen, biochemical, fluorescence imaging, single point, set 5; AID 652115, 2013; NAD-dependent protein deacylase sirtuin-5, mitochondrial (Homo sapiens), Q9NXA8; inhibition, % at 15 µM; hit rate 1.1% among 330,000; Purified SirT5, succinyl-peptide AMC, trypsin-coupled fluorescence; in the data active = inhibition above about 15%; inconclusive = no clear call, values can overlap the other calls
Target sequence (Q9NXA8 whole entry, looked up): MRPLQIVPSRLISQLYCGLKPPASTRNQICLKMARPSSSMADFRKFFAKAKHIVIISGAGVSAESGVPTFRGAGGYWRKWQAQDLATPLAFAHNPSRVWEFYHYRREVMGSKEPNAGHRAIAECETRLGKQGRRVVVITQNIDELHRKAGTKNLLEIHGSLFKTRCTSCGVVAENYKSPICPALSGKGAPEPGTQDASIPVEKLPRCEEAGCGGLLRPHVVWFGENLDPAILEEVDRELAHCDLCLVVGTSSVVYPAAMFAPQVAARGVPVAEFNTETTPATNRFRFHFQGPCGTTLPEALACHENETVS
ARNT-TACC3 inh – disruptors of ARNT/TACC3 protein interaction, primary screen, biochemical, AlphaScreen, single concentration; AlphaScreen His-ARNT PAS-B/GST-TACC3 binding, luminescence; TACC3 fragment carries E629A point mutation; Transforming acidic coiled-coil-containing protein 3 (Homo sapiens), Q9Y6A5; hit rate 0.66% among 390,000; inhibition, % at 9.99 µM;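 active = mean inhibition of replicates at least 50% and at least half of replicates each reaching 50%; inconclusive = half or more replicates reach 50% but mean below 50%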
DENV2 CPE rescue – inhibitors of DENV2 cytopathic effect, primary screen, cell-based, plate reader, single concentration; DENV2-infected cells, cytopathic effect rescue; CPE inhibition, % at 9.99 µM; hit rate 1.7% among 350,000; AID 651640, 2012; in the data active = CPE inhibition above about 20%, passing the limit was not always enough; inconclusive = no clear call, values can overlap the other calls; tested in BHK-21 cells
Xi reactivation – activators of inactive X chromosome reactivation, primary screen, imaging, XiGFP fibroblasts, GFP high-content imaging, set 2; AID 743238, 2013; XiGFP mouse fibroblasts, % GFP-positive cells imaging, 3 d; cells co-treated with 5-aza-dC sensitizer; scaled so ellipticine positive control = 100%; hit rate 0.055% among 360,000; activation, % at 7.58 µM;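 active = mean normalized replicate activation at least 10% and every replicate at or above 10%; inconclusive = only one of the two criteria met; inactive = mean below 10% and not all replicates reach 10%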
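Schedule: 3 d treatment, 15 min room-temperature fixation; system: 68-5-11 XiGFP fibroblast line; buffer or medium: DMEM plus 5-aza-dC sensitizer; control set: ellipticine 6 µM positive control; compound: one concentration, pinned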
Each line names hits and unclear results; the compound was inactive in the other large screens. In the library only some 3.8% were active in any assay of this set; here they are far more common.

CCNc1sc(S(C)(=O)=O)nc1S(=O)(=O)c1ccc(Cl)cc1	FGF22 binding 43
CN1/C(=C\C=O)C(C)(C)c2ccccc21	none (no result: SIRT5 block, DENV2 CPE rescue)
Cc1ccccc1-c1ccc([C@@H]2[C@H]3CN(C(=O)Nc4ccccc4)CCCCN3[C@H]2CO)cc1	DENV2 CPE rescue 61 (no result: FN deposition inh)
CCCNC(=O)[C@@H]1[C@@H](CO)[C@@H]2Cn3c(ccc(C4=CCCC4)c3=O)[C@@H]2N1CCC	none (no result: FN deposition inh)
NCCCn1c(C(=O)c2cc(Cl)c(N)c(Cl)c2)c2ccccc2[n+]1[O-]	SIRT5 block 40
COCC(=O)N(C)C[C@@H]1Oc2ncc(C#CC(C)(C)O)cc2C(=O)N([C@@H](C)CO)C[C@H]1C	none
Cc1ccc(S(=O)(=O)N2CCC(=O)N(C(COCc3cccc(Cl)c3)Cc3ccccc3)CC2)cc1 (configuration not stated)	none (no result: FGF22 binding, SIRT5 block, DENV2 CPE rescue)
CC(=O)N(C)C[C@H]1Oc2cc(C3=CCCCC3)ccc2S(=O)(=O)N([C@H](C)CO)C[C@H]1C	none (no result: FGF22 binding, FN deposition inh, SIRT5 block, ARNT-TACC3 inh, DENV2 CPE rescue)
CCC(=O)N1[C@H](CN(C(C)C)S(C)(=O)=O)[C@@H](c2ccccc2)[C@@H]1CO	none
O=C(NCC1CC1)[C@H]1[C@H](CO)[C@H]2Cn3c(ccc(/C=C/c4ccccc4)c3=O)[C@@H]1N2C(=O)C1CC1	none (no result: FN deposition inh)
CC1=Nc2ccc(C)cc2/C1=C/c1c(N)n2c(S(=O)(=O)C(C)C)nsc2nc1=O	SIRT5 block 19 (no result: FGF22 binding)
CCOC(=O)Cn1c(C)cc(COC)c(C#N)c1=O	FGF22 binding 43.0 (no result: FN deposition inh, SIRT5 block)
COc1cccc2cc(C(=O)N3CC(C)OC(C)C3)c(=O)oc12 (configuration not stated)	none
COc1ccc(OCC(O)CN2CCN(Cc3ccc4c(c3)OCO4)CC2)cc1 (configuration not stated)	ARNT-TACC3 inh 47
O=[N+]([O-])c1ccc(N/N=C/c2sc(N3CCOCC3)nc2-c2ccccc2)c(S(=O)(=O)Nc2ccc(Cl)cc2)c1	Xi reactivation 87
O=C(NCC[C@H]1CC[C@H](NC(=O)C2CC2)[C@H](CO)O1)Nc1ccc(Cl)cc1	none
Cc1ccccc1-c1cnc2c(c1)C(=O)N([C@@H](C)CO)C[C@@H](C)[C@H](CN(C)Cc1cncnc1)O2	none (no result: FN deposition inh)
C/C=C/c1ccc2c(c1)O[C@@H](CN(C)C(=O)Nc1ccc(C(F)(F)F)cc1)[C@@H](C)CN([C@@H](C)CO)S2(=O)=O	FGF22 binding 1.3
Cc1n[nH]c(=S)n(NC(=O)CC(=O)Nn2c(=S)[nH]nc(C)c2=O)c1=O	ARNT-TACC3 inh 67
NC1=NC(=O)/C(=C/c2ccc(Br)cc2)S1	none
Cc1noc(C)c1NC(=O)Nc1ccc2c(c1)CC(=O)N([C@@H](C)CO)C[C@H](C)[C@@H](CN(C)S(=O)(=O)c1cccs1)O2	none (no result: ARNT-TACC3 inh)
Cc1ccc(C(=O)Cc2ccccc2)cc1	FGF22 binding 44, DENV2 CPE rescue inconclusive (no result: SIRT5 block)
CS(=O)(=O)c1nc(S(=O)(=O)c2ccc(Cl)cc2)c(NCCCN2CCOCC2)s1	none
CC(C)NC(=O)N1[C@H](C(=O)N2CCC(Cc3ccccc3)CC2)[C@@H](CO)[C@@H]2Cn3c(cccc3=O)[C@@H]21	DENV2 CPE rescue 26 (no result: FN deposition inh)
CCOC(=O)N(C)C[C@H]1OCc2ccccc2-c2ccccc2C(=O)N([C@H](C)CO)C[C@@H]1C	SIRT5 block 21
C[C@H]1CN([C@@H](C)CO)S(=O)(=O)c2ccc(/C=C/c3ccccc3)cc2O[C@H]1CN(C)C(=O)CN1CCOCC1	none (no result: FGF22 binding, FN deposition inh, SIRT5 block, ARNT-TACC3 inh, DENV2 CPE rescue)
O=C(CCCCCCC(=O)c1ccccc1)c1ccccc1	FGF22 binding 43 (no result: ARNT-TACC3 inh)
C[C@@H]1CCCCO[C@@H](CN(C)CC2CCCCC2)[C@H](C)CN([C@H](C)CO)C(=O)c2cc(NC(=O)Nc3cccc4ccccc34)ccc2O1	FGF22 binding 1.3, DENV2 CPE rescue 118 (no result: FN deposition inh)
C[C@H]1CN([C@@H](C)CO)C(=O)c2cc(/C=C/c3ccccc3)cnc2O[C@@H]1CN(C)C(=O)c1cnccn1	none
O=C(Nc1ccnn1C1CCN(C(=O)c2ccc(C(F)(F)F)cc2)CC1)C1CC1	SIRT5 block 23
CCOc1ccccc1OCC(=O)NNC(=O)Cn1cnc2c1c(=O)n(C)c(=O)n2C	FGF22 binding 44
O=C(C1CCOCC1)N1C[C@@H]2[C@H](c3ccccc31)[C@H](CO)N2Cc1ccccc1Cl	none (no result: FN deposition inh)
C[C@H](CO)N1C[C@H](C)[C@H](CN(C)C(=O)Nc2ccc(F)cc2)Oc2c(NC(=O)c3nc4ccccc4s3)cccc2C1=O	DENV2 CPE rescue 31
O=C(C1CCCN(S(=O)(=O)c2cccnc2)C1)N1CCN(c2ccccn2)CC1 (configuration not stated)	DENV2 CPE rescue 87 (no result: SIRT5 block)
O=C(N[C@@H]1C=C[C@@H](CC(=O)N2CCN(c3ccccc3)CC2)O[C@H]1CO)c1ccccc1	none
COc1ccccc1-c1ccc([C@H]2[C@@H](CO)N(C(=O)C3CC3)C23CN(C(C)=O)C3)cc1	none (no result: FN deposition inh, ARNT-TACC3 inh)
CCn1ccnc1CN(C)Cc1cn(C)nc1-c1ccccc1F	none (no result: ARNT-TACC3 inh)
O=C(C[C@@H]1CC[C@@H](NC(=O)Nc2ccc(C(F)(F)F)cc2)[C@H](CO)O1)NCc1cc(F)cc(F)c1	none (no result: FN deposition inh)
CCC(=O)N(C)C[C@H]1Oc2cc(-c3ccc(C)cc3)ccc2S(=O)(=O)N([C@@H](C)CO)C[C@@H]1C	none
Cn1ccc2c(-c3cccc(C=O)c3)cc3c(c21)C1CCC3O1 (configuration not stated)	DENV2 CPE rescue 50.3 (no result: ARNT-TACC3 inh, Xi reactivation)
O=C(C[C@H]1CC[C@H](NC(=O)Nc2ccc(F)cc2)[C@H](CO)O1)NCc1cccc(F)c1	none (no result: FN deposition inh)
CC(C)COC(=O)N(C)C[C@@H]1OCc2ccccc2-c2ccccc2C(=O)N([C@@H](C)CO)C[C@@H]1C	none (no result: FN deposition inh)
CC(=NNC(=S)N1CCN(C2CCCCCC2)CC1)c1ccccn1	ARNT-TACC3 inh 77
